Compound activity (PubChem)
MrgX1 PAM: allosterically activates human MrgX1 receptor signaling. Q96LB2. MrgX1-HEK293, Fluo-4 calcium flux, FDSS; active compounds read high. B-score at 10 µM. 310,000 tested, 0.63% active;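 active = plate-corrected calcium response at least 3 library SD above typical, normal starting fluorescence, not activating the receptor alone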;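 also: compound read alongside a low EC10 to EC30 dose of BAM8-22 agonist; peak minus trough fluorescence over baseline measured at the second addition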
Target sequence (Q96LB2 whole entry, looked up): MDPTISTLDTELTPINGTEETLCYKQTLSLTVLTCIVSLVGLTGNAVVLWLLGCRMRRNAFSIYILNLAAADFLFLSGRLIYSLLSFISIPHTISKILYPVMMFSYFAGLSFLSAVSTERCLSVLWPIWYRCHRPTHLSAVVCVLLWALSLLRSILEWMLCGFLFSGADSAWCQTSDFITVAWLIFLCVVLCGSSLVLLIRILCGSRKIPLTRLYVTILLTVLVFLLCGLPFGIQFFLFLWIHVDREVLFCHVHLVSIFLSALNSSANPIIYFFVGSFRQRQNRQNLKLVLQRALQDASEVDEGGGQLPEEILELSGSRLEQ
MrgX1 agonist: agonists of human MrgX1 receptor | Q96LB2 | MrgX1-HEK293 cells, Fluo-4 calcium fluorescence, agonist mode; active compounds read high | B-score at 10 µM | 310,000 tested, 0.44% active | AID 588627;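 active = calcium response B-score plate-corrected fluorescence ratio at least 3 library SD, with starting fluorescence B-score inside 5 SD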
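Material: HEK293 cells stably expressing human MrgX1 receptor | Quantity: 15,000 cells per well | Times: Cells plated overnight, dye loaded 0.5 h 37 °C, 0.5 h room temperature | Measured by: Kinetic Fluo-4 NW fluorescence of intracellular calcium | Control set: Positive and negative controls per plate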
RGS4 block: human RGS4 inhibition | AID 463165 | P49798 | HEK293 M3R/RGS4 inducible, Fluo-4 calcium flux; active compounds read high; triggered by carbachol at its EC20 | B-score at 10 µM | 310,000 tested, 0.45% active;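 active = B-score, a plate-corrected calcium signal, over three deviations above library mean, with baseline fluorescence within five deviations of library mean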;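 also: RGS4 expression induced by doxycycline in cells with stable M3 receptor; B-score is computed from the integrated fluorescence ratio over baseline after carbachol; higher B-score means a larger calcium signal and so more RGS4 inhibition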
Target sequence (P49798 whole entry, looked up): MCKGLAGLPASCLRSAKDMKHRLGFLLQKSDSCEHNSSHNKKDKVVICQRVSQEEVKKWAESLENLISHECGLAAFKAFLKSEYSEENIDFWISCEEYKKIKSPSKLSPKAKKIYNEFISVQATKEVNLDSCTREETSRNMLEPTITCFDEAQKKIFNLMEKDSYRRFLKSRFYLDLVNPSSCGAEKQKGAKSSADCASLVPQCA
RGS4 act: potentiators or activators of RGS4; HEK293 M3R/inducible RGS4, carbachol calcium flux Fluo4; active compounds read low; B-score at 10 µM; 310,000 tested, 0.92% active;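 active = B-score of the integrated calcium signal more than 4 SD below the library mean, with starting fluorescence not abnormally high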;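 also: negative B-score means reduced calcium response which marks RGS4 activation or potentiation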
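System: HEK293 FlpIn-TREx cells, stable M3R, doxycycline-inducible RGS4. Timing: overnight RGS4 induction, 30 min dye load 37 °C, 20 min compound RT. Also added: carbachol, ECmax concentration. Measured by: Fluo4 fluorescence kinetic imaging of calcium. Evaluation: integrated calcium ratio converted to B score.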
MrgX1 antagonist: antagonists of human MrgX1 receptor; 310,000 tested, 1.3% active; B-score at 10 µM; Q96LB2; MRGX1-HEK293 calcium flux, Fluo-4, BAM8-22 antagonism; active compounds read low;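 active = calcium-response B-score plate-corrected more than 3 library SD below zero, starting fluorescence within 5 deviations, no agonist response on first addition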;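 also: peak minus trough fluorescence over baseline after final BAM8-22 challenge near maximal dose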
RGS4 block valid: RGS4 inhibitor validation. shares compounds with RGS4 block. HEK293 M3R/RGS4, carbachol calcium Fluo-4 fluorescence; carbachol added at its EC20; 0 = buffer wells, 100 = carbachol control. calcium response, % at 10 µM. 1,700 tested, 65% active. AID 492999;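 active = duplicate-averaged calcium response above the buffer-only control mean plus 5 SD of those controls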;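 also: integrated fluorescence ratio F max minus min over baseline F0; higher response in RGS4-induced cells means RGS4 inhibition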
M3R Ca ctr: checks RGS4 inhibitor effects in non-induced HEK293 M3R cells. shares compounds with RGS4 block. carbachol calcium Fluo-4; submaximal (EC20) carbachol stimulus; buffer wells 0%, carbachol control wells 100%. activity (percent), % at 10 µM. 1,900 tested, 20% active; call rule not given here;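 also: RGS4 induction absent so cells express M3R without RGS4; higher means more calcium signal and flags a non-specific hit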
M3R basal Ca ctr: second RGS4 inhibitor counter-screen in uninduced cells lacking carbachol; shares compounds with RGS4 block; HEK293 M3R/RGS4 non-induced, Fluo-4 calcium, no carbachol; normalised: buffer wells 0%, carbachol wells 100%; calcium response (agonist-mode artifact), % at 10 µM; 1,900 tested, 22% active; AID 493001;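 active = duplicate-averaged calcium rise in uninduced cells above buffer wells' mean plus 5 SD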
Large screens that a line does not name were inactive (follow-up assays come after a bar, where shown). Compounds with a hit are over-represented: about 3.5% of the library has one in this group of screens.

C/C(=N\NC(=S)NCCc1ccccc1)c1ccc(O)cc1O	none
CC1(C)CC(=O)C(C(C2=C(O)CC(C)(C)CC2=O)c2ccc(Br)s2)C(=O)C1 (centres undefined)	RGS4 block 18.1 | RGS4 block valid 87.5% | M3R Ca ctr inactive | M3R basal Ca ctr 74.0%
O=C(CSC(=S)N1CCN(c2ccccc2)CC1)Nc1nc(-c2ccccc2)c(-c2ccccc2)o1	none
c1ccc2c(c1)Cc1cc3ccccc3nc1-2	none
Cc1ccc2c(c1)N(C(C)C(=O)NCc1ccc3c(c1)OCO3)C(=O)CO2 (centres undefined)	none
Cc1nnc(Sc2cc(NCCCO)c([N+](=O)[O-])c3nonc23)s1	RGS4 block 10 (no result: MrgX1 PAM, MrgX1 agonist, MrgX1 antagonist) | RGS4 block valid 21% | M3R Ca ctr inactive | M3R basal Ca ctr inactive
Nc1c(C(=O)N/N=C/c2cccnc2)oc2nc(-c3ccco3)cc(-c3ccco3)c12	none
Cc1ccc(N2C(=O)C3C(c4ccccc4)N4CCCN4C3(C)C2=O)cc1 (centres undefined)	none
Cc1ccc2c(c1)c1c(n2CC(O)Cn2c(C)nc3ccccc32)/C(=N\O)CCC1 (centres undefined)	RGS4 block 14.6 | RGS4 block valid 42.5% | M3R Ca ctr inactive | M3R basal Ca ctr inactive
COc1ccc2oc(C(=O)OCC(=O)NC(C)c3ccccc3)c(C)c2c1 (centres undefined)	none
O=C(CSc1nc2ccccc2c(=O)n1-c1ccc(OC(F)F)cc1)NCc1cccs1	none
CCCCC1=CC2=C(c3ccco3)C(=O)C(C)(OC(=O)c3ccc(OC)cc3)C(=O)C2=CN1CCCCO (centres undefined)	none | RGS4 block valid inactive | M3R Ca ctr inactive | M3R basal Ca ctr inactive
CC(C)N(CCCNC(=O)Cn1c(=O)c2cccn2c2ccccc21)Cc1ccccc1	none | RGS4 block valid inactive | M3R Ca ctr inactive | M3R basal Ca ctr inactive
Cc1ccc(S(=O)(=O)/N=C2\C=C(Nc3cccc(C(=O)O)c3)C(=O)c3ccccc32)cc1	none
COc1ccc(-c2csc(NC(=O)c3c(OC)cccc3OC)n2)cc1	RGS4 block 5.5 | RGS4 block valid 16% | M3R Ca ctr 30% | M3R basal Ca ctr inactive
Cc1ccc(Cn2c(=N)n(CC(=O)c3ccccc3)c3ccccc32)cc1	RGS4 block 5.3 | RGS4 block valid 24% | M3R Ca ctr 34% | M3R basal Ca ctr 31%
CC(=C/c1ccccc1)/C=N/n1c(-c2ccncc2)n[nH]c1=S	RGS4 block 5.1 | RGS4 block valid 16% | M3R Ca ctr inactive | M3R basal Ca ctr inactive
Cc1ccccc1C1CC(c2ccccc2OC(F)F)Nc2ncnn21 (centres undefined)	RGS4 block 5.3 | RGS4 block valid 11% | M3R Ca ctr inactive | M3R basal Ca ctr inactive
COc1ccc(CNn2c(-c3cccs3)nc3ccccc3c2=O)cc1OC	none
COc1ccc(-c2nn(-c3ccccc3)cc2/C=C(\CC(=O)O)c2nc3ccccc3s2)cc1OC	RGS4 block 6.2 | RGS4 block valid 7.5% | M3R Ca ctr inactive | M3R basal Ca ctr inactive
COC(=O)c1cccc(Nc2nc(-c3ccncc3)nc3ccccc23)c1	none
C[C@]12C(=O)N(c3ccc(Cl)cc3)C(=O)N1[C@@H]1c3ccccc3OC[C@@H]1[C@H]2c1ccccc1	none | RGS4 block valid inactive | M3R Ca ctr inactive | M3R basal Ca ctr inactive
CCc1nc2cccnc2n1-c1ccc(CC(=O)NC(C)CC)cc1 (centres undefined)	none
CCOc1ccc(S(=O)(=O)N2CCCC(C(=O)NCc3ccccc3)C2)cc1 (centres undefined)	none
O=C(Nc1cccc(Cl)c1)Nc1nnc(CC2=CCCCC2)s1	RGS4 block 10.1 | RGS4 block valid 5.5% | M3R Ca ctr inactive | M3R basal Ca ctr inactive
CC(=O)C1=NOC(CNc2ncc(C(F)(F)F)cc2Cl)C1 (centres undefined)	none | M3R Ca ctr inactive | M3R basal Ca ctr inactive
Nc1nc(Cl)nc2c1ncn2[C@@H]1O[C@H](CO)[C@@H](O)[C@H]1O	RGS4 block 9.78 | RGS4 block valid 47.0% | M3R Ca ctr 78.5% | M3R basal Ca ctr inactive
CCCCOc1ccc(S(=O)(=O)N2CCN(c3ccc(N4CCN(CC)CC4)nn3)CC2)cc1	none
COc1ccc(-c2csc(Nc3ccc(S(=O)(=O)Nc4cc(C)on4)cc3)n2)cc1C	RGS4 block 13 | RGS4 block valid inactive | M3R Ca ctr 46% | M3R basal Ca ctr inactive
Cc1ccc(SCc2[nH]nc3c2C2(C(=O)Nc4ccc([N+](=O)[O-])cc42)C(C#N)=C(N)O3)cc1 (centres undefined)	RGS4 block 6.1 | RGS4 block valid inactive | M3R Ca ctr inactive | M3R basal Ca ctr inactive
O=C(NCc1nnc2c(C(F)(F)F)cc(Cl)cn12)c1cccnc1	none
O=C1N=c2ccccc2=C1c1c(O)n(-c2cccc(F)c2)[nH]c1=O	RGS4 block 7 | RGS4 block valid 21% | M3R Ca ctr inactive | M3R basal Ca ctr inactive
COC(=O)C(C)N1C(=O)S/C(=C\c2ccc(-c3ccc(C(=O)O)cc3C)o2)C1=O (centres undefined)	none
CCCCN1C(=O)NC(NC(=O)c2ccco2)(C(F)(F)F)C1=O (centres undefined)	none
O=C(Nc1cccc(F)c1)N1CCCCCC1	none
Cc1onc(-c2ccccc2)c1C(=O)NC(=S)NNC(=O)c1ccc(O)cc1	none
Cc1c(C(=O)N(C)C2CCCCC2)sc2ncnc(N3CCN(c4ccccc4F)CC3)c12	none
CCOC(=O)[C@@H]1[C@H]2COc3ccccc3[C@H]2N2C(=O)N(c3ccccc3)C(=O)[C@]12C	none | RGS4 block valid inactive | M3R Ca ctr inactive | M3R basal Ca ctr inactive
Cc1nn(CC(=O)NCCc2cccs2)c(=O)c2nn(-c3ccccc3)c(C)c12	none | M3R Ca ctr inactive | M3R basal Ca ctr 35%
O=[N+]([O-])/C(C(Cl)=C(Cl)Cl)=C(/NC1CC1)Sc1ccccc1	none
O=C(Nc1ccc2nc3ccccc3nc2c1)c1ccccc1	none
O=C(Nc1ccc(C(=O)N2CCCC2)cc1)c1ccccc1Br	none
COc1ccc(S(=O)(=O)Nc2ccc(O)c3ccccc23)cc1	RGS4 block 6.84 | RGS4 block valid 10.5% | M3R Ca ctr inactive | M3R basal Ca ctr inactive
COCC(=O)Nc1cc(Cl)ccc1C	none
O=c1[nH][nH]c(-c2ccccc2O)c1C(C[N+](=O)[O-])c1ccccc1 (centres undefined)	none | RGS4 block valid inactive | M3R Ca ctr inactive | M3R basal Ca ctr inactive
